Experimental data as given in ChEMBL document CHEMBL2176904, “Nonpeptidic lysosomal modulators derived from z-phe-ala-diazomethylketone for treating protein accumulation diseases” (ACS Med Chem Lett, 2012).
pIC50: −log10 of the molar value. The source made the active and inactive calls. No cut-off for these calls is given here.

Experiments:
Hippocampus [1] = test: Up-regulation of cathepsin-D level in lysosome of rat hippocampal slice cultures at 3 to 10 uM after 4 days by immunoblot analysis in presence of brefeldin-A; type: functional, tissue-based
How it was run: (§1)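 Organotypic hippocampal slice cultures from rat were treated daily with compound or vehicle. Cathepsin immunoreactivity was measured by immunoblot image analysis and reported as mean IOD ± SEM. Where stated, brefeldin A was co-present.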

Hippocampus [2] = test: Up-regulation of cathepsin-B level in lysosome of rat hippocampal slice cultures at 3 to 10 uM after 4 days by immunoblot analysis in presence of brefeldin-A; type: functional, tissue-based; how it was run: as §1
Cathepsin B [3] = target: T1, Cathepsin B (Homo sapiens, UniProt P07858); test: Inhibition of cathepsin-B using Z-Arg-Arg AMC as substrate by fluorescence assay relative to control; details: concentration not given here
How it was run: (§2)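 Z-Arg-Arg AMC as fluorogenic substrate, compounds titrated. Mean fluorescence units ± SEM were normalized to percent of control. Percent inhibition and IC50 range were fitted by nonlinear regression with one-site competition equations. Untreated control activity was compared with the highest compound concentration by unpaired t test.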

Hippocampus [4] = test: Up-regulation of cathepsin-D level in lysosome of rat hippocampal slice cultures at 3 to 10 uM after 4 days by immunoblot analysis; type: functional, tissue-based; how it was run: as §1
Hippocampus [5] = test: Up-regulation of cathepsin-B level in lysosome of rat hippocampal slice cultures at 3 to 10 uM after 4 days by immunoblot analysis; type: functional, tissue-based; how it was run: as §1
Cathepsin B [6] = target: T1, Cathepsin B; test: Inhibition of cathepsin-B using Z-Arg-Arg AMC as substrate by fluorescence assay; how it was run: as §2
Mus musculus [7] = test: Inhibition of postsynaptic loss of GluR1 protein level in APPSwInd transgenic mouse 20Lms/2J hippocampal homogenates at 25 mg/kg, ip qd for 9 days relative to wild type mouse; type: functional, organism-based; parameters: dose 25 mg/kg; details: Hippocampus
Hippocampus [8] = test: Up-regulation of cathepsin-B level in lysosome of rat hippocampal slice cultures at 20 uM after 4 days by immunoblot analysis; type: functional, tissue-based; details: 10 uM, in the assay text read “10 uM” for “20 uM”
Mus musculus [9] = test: Reduction of 8 to 10-kDa oligomeric amyloid beta species in APPSwInd transgenic mouse 20Lms/2J hippocampal homogenates at 25 mg/kg, ip qd for 9 days relative to wild type mouse; type: functional, organism-based; parameters: dose 25 mg/kg; details: Hippocampus
Mus musculus [10] = test: Increase of active form of cathepsin-B level in APPSwInd transgenic mouse 20Lms/2J hippocampal homogenates at 25 mg/kg, ip qd for 9 days relative to wild type mouse; type: functional, organism-based; parameters: dose 25 mg/kg; details: Hippocampus
Mus musculus [11] = test: Inhibition of presynaptic loss of amphiphysin-I protein level in APPSwInd transgenic mouse 20Lms/2J hippocampal homogenates at 25 mg/kg, ip qd for 9 days relative to wild type mouse; details: Hippocampus
Hippocampus [12] = test: Up-regulation of cathepsin-D level in lysosome of rat hippocampal slice cultures at 10 uM after 4 days by immunoblot analysis relative to PADK
Hippocampus [13] = test: Up-regulation of cathepsin-B level in lysosome of rat hippocampal slice cultures at 10 uM after 4 days by immunoblot analysis relative to PADK
Hippocampus [14] = test: Up-regulation of cathepsin-D level in lysosome of rat hippocampal slice cultures at 0.3 to 1 uM after 4 days by immunoblot analysis; type: functional, tissue-based; how it was run: as §1
Hippocampus [15] = test: Up-regulation of cathepsin-B level in lysosome of rat hippocampal slice cultures at 0.3 to 1 uM after 4 days by immunoblot analysis; type: functional, tissue-based; how it was run: as §1

For C[C@H](NC(=O)[C@H](Cc1ccccc1)NC(=O)OCc1ccccc1)C(=O)C=[N+]=[N-], the Activity (Hippocampus [1]) was “inactive”, the Activity (Hippocampus [2]) was “inactive” and the inhibition (Cathepsin B [3]) was 100%. The Activity (Hippocampus [4]) was “Active”, the Activity (Hippocampus [5]) was “Active” and the pIC50 (Cathepsin B [6]) was 5.03.
CC(=O)N(Cc1ccccc1)C[C@@H](O)[C@H](Cc1ccccc1)NC(=O)OCc1ccccc1 was tested, and the inhibition (Cathepsin B [3]) was 8%, the inhibition (Mus musculus [7]) was “Active” and the Activity (Hippocampus [8]) was “Active”. For the same molecule, the pIC50 (Cathepsin B [6]) was < 4.00, the Activity (Mus musculus [9]) was “Active” and the Activity (Mus musculus [10]) was “Active”. The inhibition (Mus musculus [11]) was “Active”.
[N-]=[N+]=CC(=O)N(Cc1ccccc1)C[C@@H](O)[C@H](Cc1ccccc1)NC(=O)OCc1ccccc1 was tested, and the “fold change (FC)” value (Hippocampus [12]) was 2, the inhibition (Cathepsin B [3]) was 13% and the “fold change (FC)” value (Hippocampus [13]) was 2. For the same molecule, the Activity (Hippocampus [8]) was “Active”.
Work on N#[N+][CH-]C(=O)N(Cc1ccccc1)C[C@@H](O)[C@H](Cc1ccccc1)NC(=O)OCc1ccccc1 yielded a pIC50 (Cathepsin B [6]) of 5.70.
In the case of CCCNC(=O)[C@H]1O[C@@H]1C(=O)N[C@H](C(=O)N1CCC[C@H]1C(=O)OC)[C@@H](C)CC, the Activity (Hippocampus [14]) was “inactive”, the inhibition (Cathepsin B [3]) was 100% and the pIC50 (Cathepsin B [6]) was 7.10. The Activity (Hippocampus [15]) was “inactive”.
